Assay results: ChEMBL document CHEMBL4428081, “Selective AKR1C3 Inhibitors Potentiate Chemotherapeutic Activity in Multiple Acute Myeloid Leukemia (AML) Cell Lines” (ACS Med Chem Lett, 2016)
Calls of active or inactive are those of the source.

What was measured:
[1] = biological target: T1, Aldo-keto reductase family 1 member C3 (Homo sapiens) (UniProt P42330); assay: Inhibition of AKR1C3 in human KG1a cells assessed as potentiation of etoposide-induced cytotoxicity by measuring reduction in cell viability at 0.1 uM coincubated with etoposide at 1 uM after 72 hrs by MTS assay; assay type: cell-based
T1 sequence (whole entry): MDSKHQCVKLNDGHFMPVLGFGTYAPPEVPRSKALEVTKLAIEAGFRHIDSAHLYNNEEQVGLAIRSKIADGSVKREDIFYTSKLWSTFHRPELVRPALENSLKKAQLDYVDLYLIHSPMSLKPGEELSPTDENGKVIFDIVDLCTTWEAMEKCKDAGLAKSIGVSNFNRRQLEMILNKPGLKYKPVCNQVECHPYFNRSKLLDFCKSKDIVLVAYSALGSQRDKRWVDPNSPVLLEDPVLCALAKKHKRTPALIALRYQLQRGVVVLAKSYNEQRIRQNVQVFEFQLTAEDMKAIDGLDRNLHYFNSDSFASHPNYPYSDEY
Method in brief: (§1)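 HL-60 or KG1a cells were coincubated with inhibitor and etoposide for 72 h, then cell viability was read. Values are mean ± SD (n = 6). Treatments were compared with control by two-tailed t test.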

HL-60 = assay: Cytotoxicity against human HL60 cells assessed as reduction in cell viability up to 100 uM at 72 hrs by MTS assay; assay type: functional, cell-based
Method in brief: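 HL-60 human acute promyelocytic leukemia cells exposed to AKR1C3 inhibitor alone, with no chemotherapeutic, over a range up to 100 μM. Lower working range was 0.1–1 μM. Read-out was cell viability relative to untreated control.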

[2] = biological target: T1, Aldo-keto reductase family 1 member C3 (Homo sapiens); assay: Inhibition of AKR1C3 in human HL60 cells assessed as potentiation of etoposide-induced cytotoxicity by measuring reduction in cell viability pre-treated with 0.1 to 1 uM compound for 24 hrs followed by 1 uM etoposide exposure for additional 72 hrs by MTS assay; assay type: cell-based
KG-1a = assay: Cytotoxicity against human KG1a cells expressing AKR1C3 assessed as reduction in cell viability at >25 uM at 72 hrs by MTS assay; assay type: functional, cell-based
[3] = biological target: T1, Aldo-keto reductase family 1 member C3 (Homo sapiens); assay: Inhibition of AKR1C3 in human HL60 cells assessed as potentiation of etoposide-induced cytotoxicity by measuring reduction in cell viability at 0.1 uM coincubated with etoposide at 1 uM after 72 hrs by MTS assay (reference value: 40%); assay type: cell-based; method in brief: as §1
[4] = biological target: T1, Aldo-keto reductase family 1 member C3 (Homo sapiens); assay: Inhibition of AKR1C3 in human HL60 cells assessed as potentiation of etoposide-induced cytotoxicity by measuring reduction in cell viability at 0.1 uM coincubated with etoposide at 0.5 uM after 72 hrs by MTS assay (reference value: 20%); assay type: cell-based; method in brief: as §1
[5] = biological target: Aldo-keto reductase family 1 member C3 (Homo sapiens, UniProt P42330); assay: Inhibition of N-terminal His6-tagged human recombinant AKR1C3 in presence of NADPH by fluorescence assay
HOP-62 = assay: Cytotoxicity against human HOP62 cells at 10 uM after 48 hrs by sulforhodamine B assay; assay type: functional, cell-based
IGROV-1 = assay: Cytotoxicity against human IGROV1 cells at 10 uM after 48 hrs by sulforhodamine B assay; assay type: functional, cell-based
K562 = assay: Cytotoxicity against human K562 cells at 10 uM after 48 hrs by sulforhodamine B assay; assay type: functional, cell-based
A498 = assay: Cytotoxicity against human A498 cells at 10 uM after 48 hrs by sulforhodamine B assay; assay type: functional, cell-based
U-251 = assay: Cytotoxicity against human U251 cells at 10 uM after 48 hrs by sulforhodamine B assay; assay type: functional, cell-based
Method in brief: (§2)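 NCI 60 cancer cell line panel screen run at a single concentration of 10 μM.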

PC-3 = assay: Cytotoxicity against human PC3 cells at 10 uM after 48 hrs by sulforhodamine B assay; assay type: functional, cell-based
T47D = assay: Cytotoxicity against human T47D cells at 10 uM after 48 hrs by sulforhodamine B assay; assay type: functional, cell-based; method in brief: as §2
SNB-75 = assay: Cytotoxicity against human SNB75 cells at 10 uM after 48 hrs by sulforhodamine B assay; assay type: functional, cell-based; method in brief: as §2
UACC-62 = assay: Cytotoxicity against human UACC62 cells at 10 uM after 48 hrs by sulforhodamine B assay; assay type: functional, cell-based; method in brief: as §2
HCT-15 = assay: Cytotoxicity against human HCT15 cells at 10 uM after 48 hrs by sulforhodamine B assay; assay type: functional, cell-based
A549 = assay: Cytotoxicity against human A549/ATCC cells at 10 uM after 48 hrs by sulforhodamine B assay; assay type: functional, cell-based
HCC 2998 = assay: Cytotoxicity against human HCC2998 cells at 10 uM after 48 hrs by sulforhodamine B assay; assay type: functional, cell-based
CCRF-CEM = assay: Cytotoxicity against human CCRF-CEM cells at 10 uM after 48 hrs by sulforhodamine B assay; assay type: functional, cell-based
Hs-578T = assay: Cytotoxicity against human Hs 578T cells at 10 uM after 48 hrs by sulforhodamine B assay; assay type: functional, cell-based
M14 = assay: Cytotoxicity against human M14 cells at 10 uM after 48 hrs by sulforhodamine B assay; assay type: functional, cell-based
NCI-H522 = assay: Cytotoxicity against human NCI-H522 cells at 10 uM after 48 hrs by sulforhodamine B assay; assay type: functional, cell-based
ACHN = assay: Cytotoxicity against human ACHN cells at 10 uM after 48 hrs by sulforhodamine B assay; assay type: functional, cell-based
UACC-257 = assay: Cytotoxicity against human UACC257 cells at 10 uM after 48 hrs by sulforhodamine B assay; assay type: functional, cell-based; method in brief: as §2
NCI-H322M = assay: Cytotoxicity against human NCI-H322M cells at 10 uM after 48 hrs by sulforhodamine B assay; assay type: functional, cell-based
SN12C = assay: Cytotoxicity against human SN12C cells at 10 uM after 48 hrs by sulforhodamine B assay; assay type: functional, cell-based
CAKI-1 = assay: Cytotoxicity against human Caki1 cells at 10 uM after 48 hrs by sulforhodamine B assay; assay type: functional, cell-based
TK-10 = assay: Cytotoxicity against human TK10 cells at 10 uM after 48 hrs by sulforhodamine B assay; assay type: functional, cell-based; method in brief: as §2
NCI/ADR-RES = assay: Cytotoxicity against human NCI-ADR-RES cells at 10 uM after 48 hrs by sulforhodamine B assay; assay type: functional, cell-based
OVCAR-3 = assay: Cytotoxicity against human OVCAR3 cells at 10 uM after 48 hrs by sulforhodamine B assay; assay type: functional, cell-based
MDA-MB-231 = assay: Cytotoxicity against human MDA-MB-231 cells at 10 uM after 48 hrs by sulforhodamine B assay; assay type: functional, cell-based
NCI-H460 = assay: Cytotoxicity against human NCI-H460 cells at 10 uM after 48 hrs by sulforhodamine B assay; assay type: functional, cell-based
UO-31 = assay: Cytotoxicity against human UO31 cells at 10 uM after 48 hrs by sulforhodamine B assay; assay type: functional, cell-based; method in brief: as §2
SK-MEL-28 = assay: Cytotoxicity against human SK-MEL-28 cells at 10 uM after 48 hrs by sulforhodamine B assay; assay type: functional, cell-based
Malme-3M = assay: Cytotoxicity against human MALME-3M cells at 10 uM after 48 hrs by sulforhodamine B assay; assay type: functional, cell-based
HL-60(TB) = assay: Cytotoxicity against human HL-60(TB) cells at 10 uM after 48 hrs by sulforhodamine B assay; assay type: functional, cell-based
Method in brief: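 Single-concentration (10 μM) test run within the National Cancer Institute 60 cancer cell line screen, with HL-60 as one panel member.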

786-0 = assay: Cytotoxicity against human 786-0 cells at 10 uM after 48 hrs by sulforhodamine B assay; assay type: functional, cell-based
NCI-H226 = assay: Cytotoxicity against human NCI-H226 cells at 10 uM after 48 hrs by sulforhodamine B assay; assay type: functional, cell-based
SW-620 = assay: Cytotoxicity against human SW620 cells at 10 uM after 48 hrs by sulforhodamine B assay; assay type: functional, cell-based; method in brief: as §2
DU-145 = assay: Cytotoxicity against human DU145 cells at 10 uM after 48 hrs by sulforhodamine B assay; assay type: functional, cell-based
SF-295 = assay: Cytotoxicity against human SF295 cells at 10 uM after 48 hrs by sulforhodamine B assay; assay type: functional, cell-based
SR = assay: Cytotoxicity against human SR cells at 10 uM after 48 hrs by sulforhodamine B assay; assay type: functional, cell-based; method in brief: as §2
MDA-MB-435 = assay: Cytotoxicity against human MDA-MB-435 cells at 10 uM after 48 hrs by sulforhodamine B assay; assay type: functional, cell-based
NCI-H23 = assay: Cytotoxicity against human NCI-H23 cells at 10 uM after 48 hrs by sulforhodamine B assay; assay type: functional, cell-based
OVCAR-8 = assay: Cytotoxicity against human OVCAR8 cells at 10 uM after 48 hrs by sulforhodamine B assay; assay type: functional, cell-based
OVCAR-4 = assay: Cytotoxicity against human OVCAR4 cells at 10 uM after 48 hrs by sulforhodamine B assay; assay type: functional, cell-based
MOLT-4 = assay: Cytotoxicity against human MOLT4 cells at 10 uM after 48 hrs by sulforhodamine B assay; assay type: functional, cell-based
HCT-116 = assay: Cytotoxicity against human HCT116 cells at 10 uM after 48 hrs by sulforhodamine B assay; assay type: functional, cell-based
MCF7 = assay: Cytotoxicity against human MCF7 cells at 10 uM after 48 hrs by sulforhodamine B assay; assay type: functional, cell-based
KM12 = assay: Cytotoxicity against human KM12 cells at 10 uM after 48 hrs by sulforhodamine B assay; assay type: functional, cell-based
SNB-19 = assay: Cytotoxicity against human SNB19 cells at 10 uM after 48 hrs by sulforhodamine B assay; assay type: functional, cell-based; method in brief: as §2
SF-268 = assay: Cytotoxicity against human SF268 cells at 10 uM after 48 hrs by sulforhodamine B assay; assay type: functional, cell-based
SK-MEL-2 = assay: Cytotoxicity against human SK-MEL-2 cells at 10 uM after 48 hrs by sulforhodamine B assay; assay type: functional, cell-based
MDA-MB-468 = assay: Cytotoxicity against human MDA-MB-468 cells at 10 uM after 48 hrs by sulforhodamine B assay; assay type: functional, cell-based
RPMI-8226 = assay: Cytotoxicity against human RPMI8226 cells at 10 uM after 48 hrs by sulforhodamine B assay; assay type: functional, cell-based
HOP-92 = assay: Cytotoxicity against human HOP92 cells at 10 uM after 48 hrs by sulforhodamine B assay; assay type: functional, cell-based
SK-MEL-5 = assay: Cytotoxicity against human SK-MEL-5 cells at 10 uM after 48 hrs by sulforhodamine B assay; assay type: functional, cell-based
OVCAR-5 = assay: Cytotoxicity against human OVCAR5 cells at 10 uM after 48 hrs by sulforhodamine B assay; assay type: functional, cell-based
COLO 205 = assay: Cytotoxicity against human COLO205 cells at 10 uM after 48 hrs by sulforhodamine B assay; assay type: functional, cell-based
LOX IMVI = assay: Cytotoxicity against human LOXIMVI cells at 10 uM after 48 hrs by sulforhodamine B assay; assay type: functional, cell-based
SF-539 = assay: Cytotoxicity against human SF539 cells at 10 uM after 48 hrs by sulforhodamine B assay; assay type: functional, cell-based
RXF 393 = assay: Cytotoxicity against human RXF393 cells at 10 uM after 48 hrs by sulforhodamine B assay; assay type: functional, cell-based

CC(C)=CCc1cc(/C=C/C(=O)O)ccc1NC(=O)CCc1ccccc1
active: Activity (KG-1a)
25%: Activity [4]
42%: Activity [1]
80 to 95%: Activity [2]
57%: Activity [3]
inactive: Activity (HL-60)

C[C@@H]1C(O)=C(C(N)=O)C(=O)[C@@]2(O)C(O)=C3C(=O)c4c(O)cccc4[C@@](C)(O)[C@H]3C[C@@H]12
501 nM: IC50 [5]

CC(C)=CCc1cc(/C=C/C(=O)O)ccc1OC(=O)CCc1ccccc1
active: Activity (KG-1a)
70%: Activity [3]
80 to 95%: Activity [2]
inactive: Activity (HOP-62) | Activity (IGROV-1) | Activity (K562) | Activity (A498) | Activity (U-251) | Activity (PC-3) | Activity (T47D) | Activity (SNB-75) | Activity (UACC-62) | Activity (HCT-15) | Activity (A549) | Activity (HCC 2998) | Activity (CCRF-CEM) | Activity (Hs-578T) | Activity (M14) | Activity (HL-60) | Activity (NCI-H522) | Activity (ACHN) | Activity (UACC-257) | Activity (NCI-H322M) | Activity (SN12C) | Activity (CAKI-1) | Activity (TK-10) | Activity (NCI/ADR-RES) | Activity (OVCAR-3) | Activity (MDA-MB-231) | Activity (NCI-H460) | Activity (UO-31) | Activity (SK-MEL-28) | Activity (Malme-3M) | Activity (HL-60(TB)) | Activity (786-0) | Activity (NCI-H226) | Activity (SW-620) | Activity (DU-145) | Activity (SF-295) | Activity (SR) | Activity (MDA-MB-435) | Activity (NCI-H23) | Activity (OVCAR-8) | Activity (OVCAR-4) | Activity (MOLT-4) | Activity (HCT-116) | Activity (MCF7) | Activity (KM12) | Activity (SNB-19) | Activity (SF-268) | Activity (SK-MEL-2) | Activity (MDA-MB-468) | Activity (RPMI-8226) | Activity (HOP-92) | Activity (SK-MEL-5) | Activity (OVCAR-5) | Activity (COLO 205) | Activity (LOX IMVI) | Activity (SF-539) | Activity (RXF 393)
